Laboratory results reported in ChEMBL document CHEMBL1133181, “A novel approach for the virtual screening and rational design of anticancer compounds” (J Med Chem, 2000).
≈ marks a conversion by molar mass, not a printed value.

Legend:
[1] = Antitumor activity to reduce proliferation of human T-lymphocyte Molt4/C8 cells by 50%; format: functional, cell-based; settings: molt-4
In short: (§1)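 CEM or Molt4/C8 cells were seeded into 96-well wells with test compound and grown for 72 h at 37 °C in a humidified, CO2-controlled atmosphere. Cells were then counted with a Coulter counter. IC50 is the compound concentration that reduced the number of living cells by 50%.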

[2] = tested on: L1210; test: Antitumor activity to reduce proliferation of murine leukemia L1210/0 cells by 50%; format: functional, cell-based, Mus musculus
In short: (§2)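 L1210 murine leukemia cells were incubated in 96-well microtiter wells with test compound for 48 h at 37 °C under humidified, CO2-controlled conditions. Cell numbers were then counted with a Coulter counter. IC50 was taken as the concentration giving a 50% reduction in living cell count.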

[3] = Antitumor activity to reduce proliferation of human T-lymphocyte CEM/0 cells by 50%; format: functional, cell-based; in short: as §1
[4] = Concentration required to reduce proliferation of human T-lymphocyte Molt4/C8 cells by 50%; format: functional, cell-based; settings: molt-4; in short: as §1
[5] = Concentration required to reduce proliferation of human T-lymphocyte CEM/0 cells by 50%; format: functional, cell-based; in short: as §1
[6] = tested on: L1210; test: Concentration required to reduce proliferation of murine leukemia L1210/0 cells by 50%; format: functional, cell-based, Mus musculus; in short: as §2

Row | Structure (SMILES) | IC50 [1] | IC50 [2] | IC50 [3] | IC50 [4] | IC50 [5] | IC50 [6]
1 | OCC1CCCC1n1cnc2c(Cl)ncnc21 (trans isomer) | 39.2 µg/mL (≈ 155 µM) | 56.1 µg/mL (≈ 222 µM) | 19 µg/mL (≈ 75.2 µM) | – | – | –
2 | OCC1CCCC1n1cnc2c(O)ncnc21 (trans isomer) | – | – | – | > 200 µg/mL | > 200 µg/mL | > 200 µg/mL
3 | O=c1[nH]c(=O)n(C2CCCC2CO)cc1I (trans isomer) | > 200 µg/mL | > 200 µg/mL | > 200 µg/mL | – | – | –
4 | OCC1CCCC1Cn1cnc2c(Cl)ncnc21 (cis isomer) | 6.54 µg/mL (≈ 24.5 µM) | 14 µg/mL (≈ 52.5 µM) | 16 µg/mL (≈ 60 µM) | – | – | –
5 | OCC1CCCC1n1cnc2c(Cl)ncnc21 (cis isomer) | 49.9 µg/mL (≈ 197 µM) | 62.8 µg/mL (≈ 249 µM) | 61 µg/mL (≈ 241 µM) | – | – | –
6 | O=c1[nH]c(=O)n(CC2CCCC2CO)cc1I (trans isomer) | 158 µg/mL (≈ 451 µM) | 65.8 µg/mL (≈ 188 µM) | 131 µg/mL (≈ 374 µM) | – | – | –
7 | OCC1CCCC1Cn1cnc2c(O)ncnc21 (cis isomer) | – | – | – | > 200 µg/mL | > 200 µg/mL | > 200 µg/mL
8 | O=c1[nH]c(=O)n(C2CCCC2CO)cc1I (stereo in doubt; 4a) | 77.4 µg/mL (≈ 230 µM) | 52.3 µg/mL (≈ 156 µM) | 57.4 µg/mL (≈ 171 µM) | – | – | –
9 | Nc1ncnc2c1ncn2C1CCCC1CO (cis isomer) | – | > 200 µg/mL | > 200 µg/mL | – | – | –
10 | OCC1CCCC1Cn1cnc2c(Cl)ncnc21 (trans isomer) | 22.3 µg/mL (≈ 83.6 µM) | 48.7 µg/mL (≈ 183 µM) | 15 µg/mL (≈ 56.2 µM) | – | – | –
11 | Nc1ncnc2c1ncn2C1CCCC1CO (trans isomer) | > 200 µg/mL | 179 µg/mL (≈ 767 µM) | 180 µg/mL (≈ 772 µM) | – | – | –
12 | O=c1ccn(C2CCCC2CO)c(=O)[nH]1 (trans isomer) | > 200 µg/mL | > 200 µg/mL | > 200 µg/mL | – | – | –
13 | O=c1ccn(CC2CCCC2CO)c(=O)[nH]1 (configuration not stated) | > 200 µg/mL | > 200 µg/mL | > 200 µg/mL | – | – | –
14 | Nc1ncnc2c1ncn2CC1CCCC1CO (stereo in doubt; 7c) | 100 µg/mL (≈ 404 µM) | 102 µg/mL (≈ 412 µM) | 108 µg/mL (≈ 437 µM) | – | – | –
15 | O=c1[nH]c(=O)n(CC2CCCC2CO)cc1I (cis isomer) | 108 µg/mL (≈ 308 µM) | 71.1 µg/mL (≈ 203 µM) | 117 µg/mL (≈ 334 µM) | – | – | –
16 | Nc1ncnc2c1ncn2CC1CCCC1CO (trans isomer) | > 200 µg/mL | > 200 µg/mL | > 200 µg/mL | – | – | –
